Compound activity deposited in PubChem BioAssay by Johns Hopkins Ion Channel Center.
Compounds with a hit are over-represented: about 3.7% of the library has one in this group of screens.
KCNQ1 block: inhibitors of human KCNQ1 channel, primary screen, cell-based, thallium flux, high-throughput; CHO-K1 KCNQ1, FluxOR thallium flux fluorescence; stronger effect = higher value; B-score at 10 µM; actives 1.3% (n = 310,000); AID 2642, 2010; Potassium voltage-gated channel subfamily KQT member 1 (Homo sapiens), P51787;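 active = compounds whose thallium flux B-score, printed positive for inhibition, exceeds three library SD while starting fluorescence stays within three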;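 also: channel opened by potassium depolarization with thallium stimulus after 20 min compound exposure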
Target sequence (P51787 whole entry, looked up): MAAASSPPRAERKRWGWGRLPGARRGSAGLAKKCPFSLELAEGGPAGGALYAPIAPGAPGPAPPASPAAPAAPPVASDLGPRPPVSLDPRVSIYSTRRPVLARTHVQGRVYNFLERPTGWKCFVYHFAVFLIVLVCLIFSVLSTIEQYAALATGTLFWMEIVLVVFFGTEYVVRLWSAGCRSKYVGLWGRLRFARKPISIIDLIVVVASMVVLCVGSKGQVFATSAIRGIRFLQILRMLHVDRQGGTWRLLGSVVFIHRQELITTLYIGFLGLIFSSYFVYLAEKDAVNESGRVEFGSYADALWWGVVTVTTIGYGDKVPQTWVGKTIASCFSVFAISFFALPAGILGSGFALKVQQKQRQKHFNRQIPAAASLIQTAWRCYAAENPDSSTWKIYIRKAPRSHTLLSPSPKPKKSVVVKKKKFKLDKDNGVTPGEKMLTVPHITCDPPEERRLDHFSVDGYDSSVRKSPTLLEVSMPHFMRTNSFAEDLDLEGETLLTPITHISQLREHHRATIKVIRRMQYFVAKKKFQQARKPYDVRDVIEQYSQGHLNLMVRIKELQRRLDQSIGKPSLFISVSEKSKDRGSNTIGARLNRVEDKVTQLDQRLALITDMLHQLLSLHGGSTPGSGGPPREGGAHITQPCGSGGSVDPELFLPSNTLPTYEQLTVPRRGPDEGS
KCNQ1 pot: potentiators or activators of KCNQ1 channel, primary screen, cell-based, thallium flux, high-throughput | CHO-K1 KCNQ1, thallium flux FluxOR fluorescence; stronger effect = higher value | actives 0.35% (n = 310,000) | B-score at 10 µM | Potassium voltage-gated channel subfamily KQT member 1 (Homo sapiens), P51787;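 active = fluorescence ratio B-score, a plate-corrected score, at least three library SD, with initial intensity B-score within 5 SD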
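System: Stable KCNQ1 CHO-K1 line | Incubation: 90 min dye loading and 20 min compound exposure, both at room temperature | Measure: Ratio B score | Medium: Assay buffer for compound exposure, DMSO matched across wells | Compound dosing: Single-concentration screen | Probe or stimulus: K+/Tl+ depolarizing stimulus | Measured by: Kinetic FluxOR fluorescence, 10 s baseline plus 110 s post-stimulus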
KCNK3 inh: human KCNK3 channel inhibitors, primary screen, CHO cells, FluxOR thallium flux, B-score; Potassium channel subfamily K member 3 (Homo sapiens), O14649; FluxOR fluorescence; stronger effect = lower value; B-score at 10 µM; actives 0.84% (n = 340,000);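 active = B-score under library mean minus 4 SD, starting fluorescence ratio at most library mean plus 5 SD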;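 also: more negative B-score means stronger inhibition of thallium flux through KCNK3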
Kir21 inh: inhibitors of mouse Kir2.1 inward-rectifier potassium channel | AID 1672, 2009 | HEK293-Kir2.1, FluxOR thallium flux fluorescence; stronger effect = lower value | actives 0.85% (n = 310,000) | Inward rectifier potassium channel 2 (Mus musculus), P35561 | B-score at 10 µM;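 active = fluorescence ratio B-score at or below minus 3 SD of library scores, with starting-brightness B-score within 2 SD, cut at about -4.2 in these data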;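 also: channel flux triggered by added potassium and thallium sulfate stimulus; B-score of peak minus minimum fluorescence over baseline after thallium stimulus; more negative B-score means stronger Kir2.1 block with less thallium influx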
hERG protect: hERG rescue from dofetilide block, primary screen, cell-based, CHO-hERG, FluxOR thallium flux, dofetilide IC70. dofetilide IC70 present. activation (rescue from dofetilide block), less the hit threshold, % at 10 µM. actives 0.51% (n = 310,000). AID 1511, 2009;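 active = activation above the mean of controls blocked by dofetilide plus 5 SD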;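 also: thallium influx through hERG after potassium depolarization seen as dye fluorescence rise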
KCNK9 inh: KCNK9 potassium channel inhibitors, primary screen, HEK293 cells, thallium flux; Potassium channel subfamily K member 9 (Homo sapiens), Q9NPC2; FluxOR thallium flux fluorescence; stronger effect = lower value; B-score at 10 µM; actives 1.2% (n = 310,000); AID 488922, 2010;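 active = ratio B-score over 3 SD below the library mean, with starting fluorescence within 5 SD of its mean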;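 also: negative B-score means less thallium flux so channel inhibition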
KCNK3 inh conf: retest of human KCNK3 channel inhibitors, confirmation, CHO cells, FluxOR thallium flux, triplicate; AID 651638, 2012; FluxOR fluorescence; 0% buffer, 100% carvedilol maximal block; shares compounds with KCNK3 inh; actives 99% (n = 2,400); ratio percent of control, % at 10 µM;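 active = ratio percent of control, averaged over triplicates, above buffer control mean plus 5 SD, cut at about 64% in these data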;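 also: ratio is the fluorescence rise from min to max over baseline after thallium stimulus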
KCNK3 noninduced: thallium flux inhibition in non-induced cells, primary screen, counter-screen for KCNK3 inhibitor project, cell-based, non-induced KCNK3 line, FluxOR thallium, triplicate. thallium flux ratio (lower = more inhibition) at 10 µM. AID 651747, 2012. actives 40% (n = 2,400). shares compounds with KCNK3 inh. non-induced KCNK3 parental cells; stronger effect = lower value;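 active = thallium flux ratio, averaged over three wells, more than 5 SD below the buffer control mean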;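 also: host cells are CHO cells without KCNK3 induction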
Numbers stand for hits; – = inactive; · = not tested or not shown.

SMILES | KCNQ1 block | KCNQ1 pot | KCNK3 inh | Kir21 inh | hERG protect | KCNK9 inh | KCNK3 inh conf | KCNK3 noninduced
O=C(NCc1cc([N+](=O)[O-])ccc1O)c1cc(-c2ccncc2)nc2ccccc12 | – | – | -11 | – | – | – | 100 | 0.14
O=C(Nc1cccc(-c2nc3ccccc3c(=O)o2)c1)c1ccccc1 | – | – | -8.7 | – | – | – | 108 | 0.16
COc1ccc(CN(C(=O)c2ccco2)c2ccc(C)c(C)c2)cc1 | – | – | -10.5 | – | – | -7.1 | 105.3 | –
COC(=O)c1cccc(N2C(=O)C(Cl)=C(N3CCOCC3)C2=O)c1 | – | – | -9.7 | – | – | – | 67 | –
Fc1cc(Br)ccc1Nc1nc2ccccc2n2nnnc12 | – | – | – | – | – | – | · | ·
Cc1[nH]n(-c2ccccc2)c(=O)c1C(c1cccc([N+](=O)[O-])c1)c1c(C)[nH]n(-c2ccccc2)c1=O | – | – | – | – | – | – | · | ·
O=C(CN1CCN(C(=O)C2CCCO2)CC1)Nc1ccc(F)cc1 (stereo not given) | – | – | – | – | – | – | · | ·
Cc1cc(C(=O)COC(=O)c2nn(C)c(=O)c3ccccc23)c(C)n1C | · | · | – | · | · | · | · | ·
Oc1ccccc1Nc1nc(NCc2ccccc2)c2ccccc2n1 | – | – | -12 | – | – | – | 137 | –
Cc1cccc(Nc2nc(-c3ccncc3)cs2)c1 | – | – | – | – | – | – | · | ·
CCOc1ccc(CNCCc2ccc(S(N)(=O)=O)cc2)cc1 | – | – | – | – | – | – | · | ·
COc1ccc(OC)c(NC(=S)N2c3ccccc3CC2C)c1 (stereo not given) | – | – | -9.09 | – | – | – | 105.0 | –
CC(=O)N1CCCc2ccc(NS(=O)(=O)c3ccc(C)c(C)c3)cc21 | – | – | – | – | – | – | · | ·
O=C(c1cccc(C(F)(F)F)c1)C1CCCN(Cc2ccc(OCCO)cc2)C1 (stereo not given) | – | – | – | – | – | – | · | ·
COc1ccc(OC)c(-c2csc(NC(=O)Cc3ccccc3)n2)c1 | – | – | -9.44 | – | – | – | 125.0 | 0.148
Cc1ccc[n+](CC(=O)Nc2cc(C(F)(F)F)ccc2Cl)c1 | – | – | – | – | – | – | · | ·
COc1ccc(CN2CCN(C(=O)Cn3nc(C)n4cccc4c3=O)CC2)c(OC)c1OC | – | – | – | – | – | – | · | ·
COc1ccc(NC(=O)N2CCN(C(=O)c3ccco3)CC2)c(OC)c1 | – | – | – | – | – | – | · | ·
CC(CS(=O)(=O)c1ccccc1[N+](=O)[O-])N1CCOCC1 (stereo not given) | – | – | -9.1 | – | – | – | 84 | –
O=C(NS(=O)(=O)Oc1ccccc1F)OC[C@@H]1CCCN2CCCCC12 (stereo not given in full) | – | – | – | – | – | – | · | ·
Cn1nccc1C(=O)OCC(=O)Nc1ccccc1Cl | – | – | – | – | – | – | · | ·
Cc1nc2c3cc(F)ccc3n(Cc3ccccc3)c2s1 | – | – | – | – | – | – | · | ·
CCN1CCN(CC#CCOc2ccccc2OC)CC1 | – | – | – | – | – | – | · | ·
O=c1[nH]c([N+](=O)[O-])nn1C(c1ccccc1)c1ccccc1 | – | – | -10 | – | – | – | – | –
CN(Cc1ccccc1)C(=S)NC(=O)c1ccc(-c2ccccc2)cc1 | – | – | – | – | – | – | · | ·
SMILES | KCNQ1 block | KCNQ1 pot | KCNK3 inh | Kir21 inh | hERG protect | KCNK9 inh | KCNK3 inh conf | KCNK3 noninduced
COc1ccc(CN(CC(O)COCc2ccccc2)S(=O)(=O)c2ccccc2Br)cc1 (stereo not given) | · | · | – | · | · | · | · | ·
Cc1ccc(NC(=O)c2cc(C)nc3ccccc23)c(Br)c1 | – | – | -10 | – | – | -8 | 94 | –
COCC1CCN(Cc2nc(-c3ccc(OC)cc3)no2)CC1 | – | – | – | – | – | – | · | ·
CN(C(=O)c1ccc(NC(=O)Cc2ccc(NC(=O)C3CCCN(C(=O)C4CCC4)C3)cc2)cc1)C1CCCC1 (stereo not given) | · | · | – | · | · | · | · | ·
COc1ccc(NC(=O)COC(=O)c2ncc(Cl)c(Cl)c2Cl)c(OC)c1 | – | – | – | – | – | – | · | ·
COc1ccc(OC)c(-c2csc(N(Cc3ccco3)C(=O)c3ccco3)n2)c1 | – | – | -11.9 | – | – | -7.28 | 101.7 | –
CCOc1cc(C(=S)N2CCOCC2)ccc1OC(=O)c1ccccc1 | – | – | -8.9 | – | – | – | 92 | –
O=C(Cc1ccccc1F)Nc1nc(-c2ccc(F)cc2)cs1 | – | – | -11 | – | – | – | 126 | –
CCOC(=O)c1cc(-c2ccco2)nc2c1c(C)nn2-c1ccccc1 | – | – | -9.37 | – | – | – | 93.0 | –
CCC(=O)Nc1ccccc1C(=O)OCc1ccc(C(=O)c2ccccc2)cc1 | – | – | -9.26 | – | – | – | 98.3 | –
Cn1cc(CN2CCCC(CNC(=O)c3ccc4c(c3)OCO4)C2)c2ccccc21 (stereo not given) | – | – | – | – | – | – | · | ·
Clc1cccc(Cl)c1CSc1cc2c(nn1)-c1ccccc1CC2 | – | – | – | – | – | – | · | ·
CSc1cccc(CN2CCC(CO)(Cc3cccc(C(F)(F)F)c3)CC2)c1 | – | – | -11 | – | – | – | 116 | 0.15
CCc1ccc(CNC(=O)CCn2ccc3cc(S(=O)(=O)N4CCCC4)ccc32)cc1 | – | – | -10 | – | – | – | 117 | 0.15
COC(=O)c1cn(CCOc2ccc(C)cc2)c2ccccc12 | – | – | -8.9 | – | – | – | 108 | –
CN(C)c1ccc(C=c2c3ccccc3n3c2c2c([n+]3C)CCCC2)cc1 | · | · | -13 | · | · | · | 171 | 0.071
CCOC(=O)c1c(CSc2ccc(CC)cc2)oc2ccc(O)c(CN(C)C)c12 | 8 | – | -9.13 | -15.7 | – | -7.4 | 120.0 | 0.155
CC(=O)Nc1ccc(S(=O)(=O)Nc2ccc3c(c2)C(=O)OC3)cc1 | – | – | · | – | – | – | · | ·
Cc1cc(Cl)ccc1NC(=O)C1COc2ccccc2O1 (stereo not given) | – | – | – | – | – | – | · | ·
CCOc1ccc(/C=C/C(O)=C2/C(=O)N(C)C3(C)CC2c2ccccc2O3)cc1OC (stereo not given) | – | – | -9.9 | – | – | – | 88 | –
